In brackets after ≈: the same amount, converted by molar mass.
Tests used:
Aspergillus flavus = assay: In vitro evaluation of minimum inhibitory concentration against Aspergillus flavus 19; format: functional; conditions: Aspergillus flavus; read-out: MIC
How it was run: (§1)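 Stocks are 800 μg/mL in 50% ethanol. Each plate gets 10 μL of inoculum at 10^5 cfu/mL. Incubation at 25 °C, 48 h for yeasts and 120 h for dermatophytes and molds. Organisms are ATCC strains or clinical isolates.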

Candida parapsilosis = assay: In vitro evaluation of minimum inhibitory concentration against Candida parapsilosis 61; format: functional; conditions: Lodderomyces parapsilosis; read-out: MIC; how it was run: as §1
Mus sp. [1] = assay: In vivo evaluation of % survival rate after peroral administration on 5th day at dose 1 mg/kg; format: functional; conditions: Mus sp., po
Candida albicans [2] = assay: In vivo evaluation of minimum inhibitory concentration against Candida albicans 406; format: functional; conditions: Candida albicans; read-out: MIC
How it was run: (§2)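 Broth macrodilution MIC following NCCLS M27-P, in RPMI-1640 buffered with 0.165 M MOPS. Fluconazole was dissolved in water and other drugs in DMSO. C. parapsilosis ATCC 22019 served as the reference strain in every run. MIC was the lowest concentration giving turbidity at or below the 80% inhibition standard.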

Candida albicans [3] = assay: In vivo evaluation of minimum inhibitory concentration against Candida albicans 60; format: functional; conditions: Candida albicans; read-out: MIC; how it was run: as §2
Trichophyton benhamiae = assay: In vitro evaluation of minimum inhibitory concentration against Trichophyton mentagrophytes 23; format: functional, Arthroderma benhamiae; conditions: Trichophyton benhamiae; read-out: MIC; how it was run: as §1
Trichophyton rubrum = assay: In vitro evaluation of minimum inhibitory concentration against Trichophyton rubrum 90; format: functional; conditions: Trichophyton rubrum; read-out: MIC; how it was run: as §1
Microsporum canis = assay: In vitro evaluation of minimum inhibitory concentration against Microsporum canis 47; format: functional; conditions: Microsporum canis; read-out: MIC; how it was run: as §1
Nakaseomyces glabratus = assay: In vitro evaluation of minimum inhibitory concentration against Torulopsis glabrata 78; format: functional; conditions: Nakaseomyces glabratus; read-out: MIC; how it was run: as §1
Kluyveromyces marxianus = assay: In vivo Evaluation of minimum inhibitory concentration against Candida pseudotropicalis 13; format: functional; conditions: Kluyveromyces marxianus; in the assay text read “In vitro” for “In vivo”; read-out: MIC; how it was run: as §1
Aspergillus fumigatus = assay: In vitro evaluation of minimum inhibitory concentration against Aspergillus fumigatus 33; format: functional; conditions: Aspergillus fumigatus; read-out: MIC; how it was run: as §1
Candida tropicalis = assay: In vitro evaluation of minimum inhibitory concentration against Candida tropicalis 2.11; format: functional; conditions: Candida tropicalis; read-out: MIC; how it was run: as §1
Mus sp. [4] = assay: In vivo evaluation of % survival rate after peroral administration on 9th day at dose 1 mg/kg; format: functional; conditions: Mus sp., po
Mus sp. [5] = assay: In vivo evaluation of % survival rate after peroral administration on 7th day at dose 1 mg/kg; format: functional; conditions: Mus sp., po
[6] = tested on: Meyerozyma guilliermondii; assay: In vitro evaluation of minimum inhibitory concentration against Candida guilliermondii 26; format: functional; conditions: Meyerozyma guilliermondii; read-out: MIC; how it was run: as §1
Nannizzia gypsea = assay: In vitro evaluation of minimum inhibitory concentration against Microsporum gypseum 22; format: functional; conditions: Nannizzia gypsea; read-out: MIC; how it was run: as §1
Pichia kudriavzevii = assay: In vitro evaluation of minimum inhibitory concentration against Candida krusei 70; format: functional; conditions: Pichia kudriavzevii; read-out: MIC; how it was run: as §1
Candida albicans [7] = assay: In vitro evaluation of minimum inhibitory concentration against Candida albicans 76; format: functional; conditions: Candida albicans; read-out: MIC; how it was run: as §1
Mus sp. [8] = assay: In vivo evaluation of % survival rate after peroral administration on 3rd day at dose 1 mg/kg; format: functional; conditions: Mus sp., po
Aspergillus niger = assay: In vitro evaluation of minimum inhibitory concentration against Aspergillus niger 18; format: functional; conditions: Aspergillus niger; read-out: MIC; how it was run: as §1
Rhodotorula mucilaginosa = assay: In vitro evaluation of minimum inhibitory concentration against Rhodotorula rubra 16; format: functional; conditions: Rhodotorula mucilaginosa; read-out: MIC; how it was run: as §1

In the case of `C[C@H]1N(C(=O)c2ccc(OCC(F)(F)C(F)F)cc2)C[C@H](O)O[C@@]1(Cn1cncn1)c1ccc(F)cc1F` (racemic), the MIC (Aspergillus flavus) is reported as > 80 µg/mL, the MIC (Candida parapsilosis) is reported as 10 µg/mL (≈ 18.4 µM) and the survival at 1 mg/kg (Mus sp. [1]) is reported as 50%. The MIC (Candida albicans [2]) was 1.25 µg/mL (≈ 2.3 µM), the MIC (Candida albicans [3]) was 5 µg/mL (≈ 9.18 µM) and the MIC (Trichophyton benhamiae) was > 80 µg/mL. For the same compound, the MIC (Trichophyton rubrum) was > 80 µg/mL, the MIC (Microsporum canis) was > 80 µg/mL and the MIC (Nakaseomyces glabratus) was > 80 µg/mL. For the same compound, the MIC (Kluyveromyces marxianus) was 0.63 µg/mL (≈ 1.16 µM), the MIC (Aspergillus fumigatus) was > 80 µg/mL and the MIC (Candida tropicalis) was 80 µg/mL (≈ 147 µM). It also gave a survival at 1 mg/kg (Mus sp. [4]) of 0%, a survival at 1 mg/kg (Mus sp. [5]) of 0% and an MIC [6] of 80 µg/mL (≈ 147 µM). The MIC (Nannizzia gypsea) was > 80 µg/mL, the MIC (Pichia kudriavzevii) was > 80 µg/mL and the MIC (Candida albicans [7]) was 80 µg/mL (≈ 147 µM). The survival at 1 mg/kg (Mus sp. [8]) was 80%, the MIC (Aspergillus niger) was > 80 µg/mL and the MIC (Rhodotorula mucilaginosa) was > 80 µg/mL.
